Experimental data taken from ChEMBL document CHEMBL1127521, “CCK-A-selective tetrapeptides containing lys(N epsilon)-amide residues: favorable in vivo and in vitro effects of N-methylation at the aspartyl residue” (J Med Chem, 1994).
Square brackets hold non-standard residues; d marks the D form. Peptide text beside a SMILES is read from it. * marks the point of attachment. ξ: configuration not given here. Acryloyl(3-(3-pyridyl),E) = O=C(/C=C/c1cccnc1)*; NMeF = CN[C@@H](Cc1ccccc1)C(=O)O; ξW = NC(Cc1c[nH]c2ccccc12)C(=O)O; NMeD = CN[C@@H](CC(=O)O)C(=O)O; X1 = O=C(/C=C/c1ccc(O)cc1)*; X2 = O=C(/C=C/c1cccs1)*; Boc = CC(C)(C)OC(=O)*

What was measured:
[1] = molecular target: T1, Cholecystokinin receptor type A (Cavia porcellus) (UniProt Q63931); test: Percent maximal stimulation of phosphatidylinositol hydrolysis in guinea pig pancreatic acini (CCK-A receptors) relative to CCK-8; format: functional
T1 sequence (whole entry): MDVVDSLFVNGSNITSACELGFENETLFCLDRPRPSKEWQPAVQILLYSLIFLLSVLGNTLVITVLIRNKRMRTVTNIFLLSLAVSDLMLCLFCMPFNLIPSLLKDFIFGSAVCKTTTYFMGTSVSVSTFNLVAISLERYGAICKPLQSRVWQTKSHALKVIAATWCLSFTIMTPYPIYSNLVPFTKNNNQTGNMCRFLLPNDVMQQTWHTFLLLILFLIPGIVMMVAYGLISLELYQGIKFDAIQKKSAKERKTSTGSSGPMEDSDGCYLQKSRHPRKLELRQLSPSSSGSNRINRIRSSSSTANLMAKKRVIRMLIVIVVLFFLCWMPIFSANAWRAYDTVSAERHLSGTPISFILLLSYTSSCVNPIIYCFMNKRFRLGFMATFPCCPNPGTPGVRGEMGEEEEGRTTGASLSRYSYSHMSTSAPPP
How it was run: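 Functional CCK-A assay in guinea pig pancreatic acini. Phosphatidylinositol hydrolysis is measured and expressed as percent of the maximal stimulation produced by CCK-8.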

[2] = molecular target: Cholecystokinin A receptor (Cavia porcellus); test: In vitro inhibition of [125I]CCK-8 binding to guinea pig pancreas
[3] = molecular target: Cholecystokinin B receptor (Cavia porcellus); test: In vitro binding for inhibition of [125I]- Bolton-Hunter-CCK-8 binding in guinea pig cortex
[4] = test system: Rattus norvegicus; test: Compound was evaluated for Appetite suppression, based on intake of liquid diet by food-deprived rats for 1 h following intraperitoneal injection; format: functional; conditions: ip
How it was run: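 Rats are food-deprived, dosed intraperitoneally, and their liquid diet intake over the following 1 h is measured as the appetite suppression read-out.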

| SMILES | Hydrolysis [1] | ED50 [4] | further results |
| --- | --- | --- | --- |
| CN(C(=O)[C@H](CCCCNC(=O)/C=C/c1ccc(O)cc1)NC(=O)C(Cc1c[nH]c2ccccc12)NC(=O)OC(C)(C)C)[C@@H](CC(=O)O)C(=O)N[C@@H](Cc1ccccc1)C(N)=O (some centres not stated) (Boc-[ξW]K(X1)[NMeD]F-NH2) | 101% | – | – |
| CN(C(=O)[C@H](CCCCNC(=O)/C=C/c1cccs1)NC(=O)[C@H](Cc1c[nH]c2ccccc12)NC(=O)OC(C)(C)C)[C@@H](CC(=O)O)C(=O)N(C)[C@@H](Cc1ccccc1)C(N)=O (Boc-WK(X2)[NMeD][NMeF]-NH2) [listing 1 of 2 here] | – | – | IC50 [2]: 32 nM; IC50 [3]: 10.9 µM |
| CN(C(=O)[C@H](CC(=O)O)NC(=O)[C@H](CCCCNC(=O)/C=C/c1cccs1)NC(=O)[C@H](Cc1c[nH]c2ccccc12)NC(=O)OC(C)(C)C)[C@@H](Cc1ccccc1)C(N)=O (Boc-WK(X2)D[NMeF]-NH2) [listing 1 of 2 here] | – | – | IC50 [2]: 18 nM; IC50 [3]: 0.731 µM |
| CN(C(=O)[C@H](CCCCNC(=O)/C=C/c1ccc(O)cc1)NC(=O)[C@H](Cc1c[nH]c2ccccc12)NC(=O)OC(C)(C)C)[C@@H](CC(=O)O)C(=O)N(C)[C@@H](Cc1ccccc1)C(N)=O (Boc-WK(X1)[NMeD][NMeF]-NH2) [listing 1 of 2 here] | – | 0.062 µmol/kg | – |
| CN(C(=O)[C@H](CCCCNC(=O)/C=C/c1ccc(O)cc1)NC(=O)[C@H](Cc1c[nH]c2ccccc12)NC(=O)OC(C)(C)C)[C@@H](CC(=O)O)C(=O)N[C@@H](Cc1ccccc1)C(N)=O (Boc-WK(X1)[NMeD]F-NH2) [listing 1 of 2 here] | – | – | IC50 [2]: 5 nM; IC50 [3]: 5.81 µM |
| CN(C(=O)[C@H](CCCCNC(=O)/C=C/c1ccc(O)cc1)NC(=O)[C@H](Cc1c[nH]c2ccccc12)NC(=O)OC(C)(C)C)[C@@H](CC(=O)O)C(=O)N(C)[C@@H](Cc1ccccc1)C(N)=O (Boc-WK(X1)[NMeD][NMeF]-NH2) [listing 2 of 2 here] | – | – | IC50 [2]: 9 nM; IC50 [3]: 13.6 µM |
| CN(C(=O)[C@H](CCCCNC(=O)/C=C/c1cccs1)NC(=O)C(Cc1c[nH]c2ccccc12)NC(=O)OC(C)(C)C)[C@@H](CC(=O)O)C(=O)N(C)[C@@H](Cc1ccccc1)C(N)=O (some centres not stated) (Boc-[ξW]K(X2)[NMeD][NMeF]-NH2) | 93% | – | – |
| CN(C(=O)[C@H](CC(=O)O)NC(=O)[C@H](CCCCNC(=O)/C=C/c1cccnc1)NC(=O)[C@H](Cc1c[nH]c2ccccc12)NC(=O)OC(C)(C)C)[C@@H](Cc1ccccc1)C(N)=O (Boc-WK(Acryloyl(3-(3-pyridyl),E))D[NMeF]-NH2) [listing 1 of 2 here] | – | – | IC50 [3]: 0.128 µM |
| CN(C(=O)[C@H](CCCCNC(=O)/C=C/c1cccnc1)NC(=O)[C@H](Cc1c[nH]c2ccccc12)NC(=O)OC(C)(C)C)[C@@H](CC(=O)O)C(=O)N(C)[C@@H](Cc1ccccc1)C(N)=O (Boc-WK(Acryloyl(3-(3-pyridyl),E))[NMeD][NMeF]-NH2) [listing 1 of 2 here] | – | – | IC50 [2]: 50 nM |
| CN(C(=O)[C@H](CC(=O)O)NC(=O)[C@H](CCCCNC(=O)/C=C/c1cccs1)NC(=O)[C@H](Cc1c[nH]c2ccccc12)NC(=O)OC(C)(C)C)[C@@H](Cc1ccccc1)C(N)=O (Boc-WK(X2)D[NMeF]-NH2) [listing 2 of 2 here] | – | 1.4 µmol/kg | – |
| CN(C(=O)[C@H](CCCCNC(=O)/C=C/c1cccs1)NC(=O)[C@H](Cc1c[nH]c2ccccc12)NC(=O)OC(C)(C)C)[C@@H](CC(=O)O)C(=O)N[C@@H](Cc1ccccc1)C(N)=O (Boc-WK(X2)[NMeD]F-NH2) [listing 1 of 2 here] | – | 0.012 µmol/kg | – |
| CN(C(=O)[C@H](CCCCNC(=O)/C=C/c1cccnc1)NC(=O)[C@H](Cc1c[nH]c2ccccc12)NC(=O)OC(C)(C)C)[C@@H](CC(=O)O)C(=O)N[C@@H](Cc1ccccc1)C(N)=O (Boc-WK(Acryloyl(3-(3-pyridyl),E))[NMeD]F-NH2) [listing 1 of 2 here] | – | – | IC50 [2]: 41 nM; IC50 [3]: 10.4 µM |
| CN(C(=O)[C@H](CCCCNC(=O)/C=C/c1cccs1)NC(=O)[C@H](Cc1c[nH]c2ccccc12)NC(=O)OC(C)(C)C)[C@@H](CC(=O)O)C(=O)N[C@@H](Cc1ccccc1)C(N)=O (Boc-WK(X2)[NMeD]F-NH2) [listing 2 of 2 here] | – | – | IC50 [2]: 35 nM; IC50 [3]: 4.577 µM |
| CN(C(=O)[C@H](CCCCNC(=O)/C=C/c1cccnc1)NC(=O)[C@H](Cc1c[nH]c2ccccc12)NC(=O)OC(C)(C)C)[C@@H](CC(=O)O)C(=O)N[C@@H](Cc1ccccc1)C(N)=O (Boc-WK(Acryloyl(3-(3-pyridyl),E))[NMeD]F-NH2) [listing 2 of 2 here] | – | 0.036 µmol/kg | – |
| CN(C(=O)[C@H](CCCCNC(=O)/C=C/c1ccc(O)cc1)NC(=O)[C@H](Cc1c[nH]c2ccccc12)NC(=O)OC(C)(C)C)[C@@H](CC(=O)O)C(=O)N[C@@H](Cc1ccccc1)C(N)=O (Boc-WK(X1)[NMeD]F-NH2) [listing 2 of 2 here] | – | 0.018 µmol/kg | – |
| CN(C(=O)[C@H](CC(=O)O)NC(=O)[C@H](CCCCNC(=O)/C=C/c1ccc(O)cc1)NC(=O)[C@H](Cc1c[nH]c2ccccc12)NC(=O)OC(C)(C)C)[C@@H](Cc1ccccc1)C(N)=O (Boc-WK(X1)D[NMeF]-NH2) | – | 0.413 µmol/kg | – |
| CN(C(=O)[C@H](CCCCNC(=O)/C=C/c1cccnc1)NC(=O)[C@H](Cc1c[nH]c2ccccc12)NC(=O)OC(C)(C)C)[C@@H](CC(=O)O)C(=O)N(C)[C@@H](Cc1ccccc1)C(N)=O (Boc-WK(Acryloyl(3-(3-pyridyl),E))[NMeD][NMeF]-NH2) [listing 2 of 2 here] | – | 0.016 µmol/kg | – |
| CN(C(=O)[C@H](CCCCNC(=O)/C=C/c1cccs1)NC(=O)[C@H](Cc1c[nH]c2ccccc12)NC(=O)OC(C)(C)C)[C@@H](CC(=O)O)C(=O)N(C)[C@@H](Cc1ccccc1)C(N)=O (Boc-WK(X2)[NMeD][NMeF]-NH2) [listing 2 of 2 here] | – | 0.022 µmol/kg | – |
| CN(C(=O)[C@H](CCCCNC(=O)/C=C/c1ccc(O)cc1)NC(=O)C(Cc1c[nH]c2ccccc12)NC(=O)OC(C)(C)C)[C@@H](CC(=O)O)C(=O)N(C)[C@@H](Cc1ccccc1)C(N)=O (some centres not stated) (Boc-[ξW]K(X1)[NMeD][NMeF]-NH2) | 91% | – | – |
| CN(C(=O)[C@H](CC(=O)O)NC(=O)[C@H](CCCCNC(=O)/C=C/c1cccnc1)NC(=O)[C@H](Cc1c[nH]c2ccccc12)NC(=O)OC(C)(C)C)[C@@H](Cc1ccccc1)C(N)=O (Boc-WK(Acryloyl(3-(3-pyridyl),E))D[NMeF]-NH2) [listing 2 of 2 here] | – | 2.52 µmol/kg | – |

The next lines start with results.

| Hydrolysis [1] | SMILES | ED50 [4] | further results |
| --- | --- | --- | --- |
| 95% | CN(C(=O)[C@H](CCCCNC(=O)/C=C/c1cccs1)NC(=O)C(Cc1c[nH]c2ccccc12)NC(=O)OC(C)(C)C)[C@@H](CC(=O)O)C(=O)N[C@@H](Cc1ccccc1)C(N)=O (some centres not stated) (Boc-[ξW]K(X2)[NMeD]F-NH2) | – | – |
| 98% | CN(C(=O)[C@H](CCCCNC(=O)/C=C/c1cccnc1)NC(=O)C(Cc1c[nH]c2ccccc12)NC(=O)OC(C)(C)C)[C@@H](CC(=O)O)C(=O)N[C@@H](Cc1ccccc1)C(N)=O (some centres not stated) (Boc-[ξW]K(Acryloyl(3-(3-pyridyl),E))[NMeD]F-NH2) | – | – |
| 76% | CN(C(=O)[C@H](CC(=O)O)NC(=O)[C@H](CCCCNC(=O)/C=C/c1ccc(O)cc1)NC(=O)C(Cc1c[nH]c2ccccc12)NC(=O)OC(C)(C)C)[C@@H](Cc1ccccc1)C(N)=O (some centres not stated) (Boc-[ξW]K(X1)D[NMeF]-NH2) | – | – |
| 88% | CN(C(=O)[C@H](CC(=O)O)NC(=O)[C@H](CCCCNC(=O)/C=C/c1cccnc1)NC(=O)C(Cc1c[nH]c2ccccc12)NC(=O)OC(C)(C)C)[C@@H](Cc1ccccc1)C(N)=O (some centres not stated) (Boc-[ξW]K(Acryloyl(3-(3-pyridyl),E))D[NMeF]-NH2) | – | – |
| 84% | CN(C(=O)[C@H](CC(=O)O)NC(=O)[C@H](CCCCNC(=O)/C=C/c1cccs1)NC(=O)C(Cc1c[nH]c2ccccc12)NC(=O)OC(C)(C)C)[C@@H](Cc1ccccc1)C(N)=O (some centres not stated) (Boc-[ξW]K(X2)D[NMeF]-NH2) | – | – |
| 94% | CN(C(=O)[C@H](CCCCNC(=O)/C=C/c1cccnc1)NC(=O)C(Cc1c[nH]c2ccccc12)NC(=O)OC(C)(C)C)[C@@H](CC(=O)O)C(=O)N(C)[C@@H](Cc1ccccc1)C(N)=O (some centres not stated) (Boc-[ξW]K(Acryloyl(3-(3-pyridyl),E))[NMeD][NMeF]-NH2) | – | – |
